Source: article PMC4716540 (British Journal of Cancer, 2015)
“And” between values parts separate entries of the source, which are not always exact repeats. Equal values may be shown once.

Tests used:
[1] = test system: primary myeloma cells; settings: in the presence of bone marrow stromal cells; ref Juliger et al, 2008; cited from earlier work
[2] = Plasma pharmacokinetics of KW-2478; assay type: in vivo, human
[3] = test system: Hsp70 in peripheral blood mononuclear cells (PBMCs); assay: Hsp70 levels in PBMCs by western blot as biomarker for Hsp90 inhibition; assay type: in vivo, human
Method in brief: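 Patients with relapsed/refractory B-cell malignancies received the test compound by 1-h IV infusion on days 1–5 of a 14-day cycle (cohorts 14–176 mg m⁻², 3+3 design). Hsp70 was measured by western blot at an independent central laboratory, as change from baseline, and summarised descriptively by dose level.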

[4] = test system: relapsed/refractory MM and NHL; assay: Tumour response by standard criteria for MM and NHL; assay type: in vivo, human; settings: for Duration of sustained SD: one patient
Method in brief: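 Best tumour response was assessed over all cycles of single-agent treatment. The agent was given by 1-h IV infusion on days 1–5 of each 14-day cycle, at 14–176 mg m⁻². Treatment continued for up to 12 months or until progression, unacceptable toxicity or withdrawal. Intrapatient escalation was allowed after at least two cycles. Chemotherapy, radiotherapy and corticosteroids were excluded. Responses were summarised descriptively by dose level.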

[5] = test system: Hsp90; settings: ref Nakashima et al, 2010; Ishii et al, 2012; cited from earlier work
[6] = test system: in vitro and in vivo models, including primary MM patient samples; settings: ref Nakashima et al, 2010, Ishii et al, 2012; cited from earlier work
[7] = 14 mg m^–2 iv, day 1, n=3, mean±s.d.
[8] = 14 mg m^–2 iv, day 5, n=3, mean±s.d.
[9] = 28 mg m^–2 iv, day 1, n=3, mean±s.d.
[10] = 28 mg m^–2 iv, day 5, n=3, mean±s.d.
[11] = 47 mg m^–2 iv, day 1, n=3, mean±s.d.
[12] = 47 mg m^–2 iv, day 5, n=2, mean±s.d.
[13] = 71 mg m^–2 iv, day 1, n=3, mean±s.d.
[14] = 71 mg m^–2 iv, day 5, n=2, mean±s.d.
[15] = 99 mg m^–2 iv, day 1, n=3, mean±s.d.
[16] = 99 mg m^–2 iv, day 5, n=3, mean±s.d.
[17] = 132 mg m^–2 iv, day 1, n=6, mean±s.d.
[18] = 132 mg m^–2 iv, day 5, n=6, mean±s.d.
[19] = 176 mg m^–2 iv, day 1, n=6, mean±s.d.
[20] = 176 mg m^–2 iv, day 5, n=5, mean±s.d.
[21] = 25 evaluable patients, all doses

## CCc1c(O)cc(O)c(C(=O)c2ccc(OCCN3CCOCC3)c(OC)c2)c1CC(=O)N(CCOC)CCOC [KW-2478]
[1]
  Activity against primary myeloma cells: retained
[2]; [7]
  AUC0–t: 819±403 ng h^–1 ml^–1
  AUC0–∞: 992±497 ng h^–1 ml^–1
  CL (total plasma clearance): 28.9±11.1 l h^–1
  Cmax: 645±306 ng ml^–1
  kel (elimination rate constant): 0.11 ± 0.01 h⁻¹
  t½ (terminal half-life): 6.05 ± 0.37 h
[2]; [8]
  AUC0–t: 844±445 ng h^–1 ml^–1
  Cmax: 656±342 ng ml^–1
[2]; [9]
  AUC0–t: 1935±848 ng h^–1 ml^–1
  AUC0–∞: 2353±1117 ng h^–1 ml^–1
  CL (total plasma clearance): 23.1±15.9 l h^–1
  Cmax: 1620±556 ng ml^–1
  kel (elimination rate constant): 0.11 ± 0.02 h⁻¹
  t½ (terminal half-life): 6.48 ± 0.96 h
[2]; [10]
  AUC0–t: 1639±768 ng h^–1 ml^–1
  Cmax: 1320±531 ng ml^–1
[2]; [11]
  AUC0–t: 2325±652 ng h^–1 ml^–1
  AUC0–∞: 2758±891 ng h^–1 ml^–1
  CL (total plasma clearance): 34.9±8.35 l h^–1
  Cmax: 1990±236 ng ml^–1
  kel (elimination rate constant): 0.11 ± 0.01 h⁻¹
  t½ (terminal half-life): 6.60 ± 0.69 h
[2]; [12]
  AUC0–t: 2334±532 ng h^–1 ml^–1
  Cmax: 1705±785 ng ml^–1
[2]; [13]
  AUC0–t: 2798±432 ng h^–1 ml^–1
  AUC0–∞: 3197±400 ng h^–1 ml^–1
  CL (total plasma clearance): 43.0±6.80 l h^–1
  Cmax: 2620±585 ng ml^–1
  kel (elimination rate constant): 0.11 ± 0.02 h⁻¹
  t½ (terminal half-life): 6.29 ± 0.93 h
[2]; [14]
  AUC0–t: 3681±497 ng h^–1 ml^–1
  Cmax: 2675±49.5 ng ml^–1
[2]; [15]
  AUC0–t: 4220±1251 ng h^–1 ml^–1
  AUC0–∞: 4826±1504 ng h^–1 ml^–1
  CL (total plasma clearance): 42.7±12.5 l h^–1
  Cmax: 3400±876 ng ml^–1
  kel (elimination rate constant): 0.12 ± 0.003 h⁻¹
  t½ (terminal half-life): 5.83 ± 0.14 h
[2]; [16]
  AUC0–t: 3673±932 ng h^–1 ml^–1
  Cmax: 2977±610 ng ml^–1
[2]; [17]
  AUC0–t: 6910±1864 ng h^–1 ml^–1
  CL (total plasma clearance): 35.0±9.99 l h^–1
  Cmax: 5410±1622 ng ml^–1
  kel (elimination rate constant): 0.12 ± 0.01 h⁻¹
  t½ (terminal half-life): 5.71 ± 0.61 h
[2]; [18]
  AUC0–t: 7262±1331 ng h^–1 ml^–1
  Cmax: 5972±940 ng ml^–1
[2]; [19]
  CL (total plasma clearance): 32.8±10.7 l h^–1
  Cmax: 6838±1961 ng ml^–1
  kel (elimination rate constant): 0.13 ± 0.01 h⁻¹
  t½ (terminal half-life): 5.43 ± 0.39 h
[2]; [20]
  AUC0–t: 8355±2496 ng h^–1 ml^–1
  Cmax: 6062±1411 ng ml^–1
[2]; 14–176 mg m^–2
  Mean t½, range across dose levels: 5.4 to 6.6 h
  Total CL, range of means across dose levels: 23.1–43.0 l h^–1
[2]; after end of infusion, rapid distribution phase and slower elimination phase
  Manner of plasma concentration decline: biphasic
[2]; days 1 and 5
  Mean Cmax and AUC values in relation to dose: increased linearly in relation to dose
[2]; once daily days 1–5
  Accumulation from days 1 to 5 (Cmax, AUC): no relevant accumulation
[2]; plasma, iv infusion over 1 h
  Terminal half-life: ~6 h
[3]; doses ⩾71 mg m^–2, 8 h after dosing on days 1 and 5
  Hsp70 induction above baseline in PBMCs: ≥ 25%
[3]; western blot
  Doses at which Hsp70 levels in PBMCs increased (target inhibition inferred): ≥ 71 mg m^–2
[4]; 21 evaluable MM patients
  Progressive disease, MM patients: 4.8%
  Stable disease (SD), MM patients: 95.2%
[4]; [21]
  Evaluable patients with stable disease (disease stabilisation rate): 96%
  Overall disease control rate: 96.0%
[4]; all doses
  Patients with SD lasting ⩾3 months: Eight
  Patients with SD lasting ⩾6 months (free of disease progression): five
[4]; best tumour response over all cycles
  Complete or partial responses: No patients achieved complete or partial responses
[4]; four evaluable NHL patients
  Stable disease (SD), NHL patients: 100%
[4]; individual patient, MM, 99 mg m^–2
  Duration of response: 3.1 months
[4]; individual patient, NHL, 99 mg m^–2
  Duration of response: 1.5 months
[4]; individual patient, NHL, 176 mg m^–2
  Duration of response: 1.3 months
[4]; individual patients, MM, 14 mg m^–2
  Duration of response: 1 months and 1.4 months
[4]; individual patients, MM, 28 mg m^–2
  Duration of response: 11.3 months and 0.8 months and 1.8 months
[4]; individual patients, MM, 47 mg m^–2
  Duration of response: 1.3 months and 1 months
[4]; individual patients, MM, 71 mg m^–2
  Duration of response: 1.1 months and 5.1 months
[4]; individual patients, MM, 132 mg m^–2
  Duration of response: 1.4 months and 8.8 months and 12.9 months
[4]; individual patients, MM, 176 mg m^–2
  Duration of response: 3.5 months and 1.3 months and 11.9 months and 2 months
[4]; individual patients, NHL, 132 mg m^–2
  Duration of response: 1.4 months and 8.2 months
[4]; 132 mg m^–2 cohort
  Duration of sustained SD: 12.9 months
[4]; 176 mg m^–2 cohort
  Duration of sustained SD: 11.9 months
[5]
  Binding affinity to Hsp90: high binding affinity
[6]
  Antitumour activity: potent antitumour activity
